The source made the active and inactive calls. No cut-off for these calls is given here.
Legend:
Saccharomyces cerevisiae [1] = assay: Growth inhibition of Saccharomyces cerevisiae 1138 mutant by yeast bioassay; type: functional
A2780 [2] = assay: Cell cycle arrest in human A2780 cells overexpressing wild type p53 by accumulation at G1 phase at 5 X respective cytotoxic IC50 after 24 hrs by FACS; type: functional, cell-based
How it was run: (§1)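 Flow cytometry (FACS) of A2780/p53wt cells after 24 h exposure at increasing multiples of each compound's own IC50, scored for G1 arrest and apoptosis; A2780/mutp53 cells run alongside.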

A2780 [3] = assay: Induction of apoptosis in human A2780 cells overexpressing wild type p53 at >5 X respective cytotoxic IC50 after 24 hrs; type: functional, cell-based; how it was run: as §1
M109 = assay: Cytotoxicity against mouse M109 cells; type: functional, cell-based
How it was run: (§2)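 Cell-culture cytotoxicity in a 25-line panel by standard methods. Activity given as IC50 in µM.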

A-431 = assay: Cytotoxicity against human A431 cells; type: functional, cell-based; how it was run: as §2
[4] = Cytotoxicity against human OVACR3 cells; type: functional, cell-based; how it was run: as §2
MLF = assay: Cytotoxicity against MLF cells; type: cell-based; details: Mus musculus; how it was run: as §2
Saccharomyces cerevisiae [5] = assay: Growth inhibition of Saccharomyces cerevisiae 1140 mutant by yeast bioassay; type: functional
Saccharomyces cerevisiae [6] = assay: Growth inhibition of Saccharomyces cerevisiae 1353 mutant by yeast bioassay; type: functional

SMILES | IC12 (Saccharomyces cerevisiae [1]) [µg/mL] | further results
C=CCn1c2ccccc2c2c1cc1ccccc1[n+]2C.O=S(=O)([O-])C(F)(F)F | 200 | –
C[n+]1c2ccccc2cc2[nH]c3ccccc3c21 [listing 1 of 2 here] | – | Activity (A2780 [2]): Active; Activity (A2780 [3]): Dose-dependent effect
Cc1c2nc3ccccc3c-2[nH]c2ccccc12 | 50 | IC50 (M109): < 10000 nM
CCCC[n+]1c2ccccc2cc2[nH]c3ccccc3c21.[Br-] | > 400 | –
COC(=O)c1c2ccccc2nc2c1[nH]c1ccccc12 | 40 | IC50 (M109): < 10000 nM
CC(CO)(CO)NCc1c2ccccc2nc2c1[nH]c1ccccc12 | > 400 | –
CC(=O)n1c2ccccc2c2nc3ccccc3cc21 | 80 | –
C[n+]1c2ccccc2cc2[nH]c3ccccc3c21 [listing 2 of 2 here] | – | IC50 (A-431): 340 nM; IC50 (M109): < 1000 nM; IC50 [4]: 500 nM; IC50 (MLF): 4900 nM
C[n+]1c2ccccc2cc2[nH]c3ccccc3c21.[I-] [CRYPTOLEPTINE IODIDE] | 1.5 | –
Clc1c2ccccc2nc2c1oc1ccccc12 | > 400 | –
Ic1c2ccccc2nc2c1oc1ccccc12 | > 400 | –
O=c1c2ccccc2[nH]c2c1oc1ccccc12 | > 400 | –
CCn1c2ccccc2c2c1cc1ccccc1[n+]2C.O=S(=O)([O-])C(F)(F)F | 80 | –
C[n+]1c2ccccc2cc2oc3ccccc3c21.[I-] | 400 | –
O=Cc1c2ccccc2nc2c1[nH]c1ccccc12 | > 400 | –
OCc1c2ccccc2nc2c1[nH]c1ccccc12 | 125 | –
C[n+]1c2ccccc2cc2[n-]c3ccccc3c21 [CRYPTOLEPINE] | 0.5 | –

SMILES | IC12 (Saccharomyces cerevisiae [1]) [µg/mL] | further results
CCC[n+]1c2ccccc2cc2[nH]c3ccccc3c21.[I-] | 400 | –
O=c1c2c3ccccc3nc3c4ccccc4n(c(=O)c4c5ccccc5nc5c6ccccc6n1c54)c32 | > 400 | –
CC[n+]1c2ccccc2cc2[nH]c3ccccc3c21.[I-] | 40 | IC50 (M109): < 50000 nM
O=C(O)c1c2nc3ccccc3c-2[nH]c2ccccc12 | > 400 | –
O=C(OCCO)c1c2ccccc2nc2c1[nH]c1ccccc12 | > 400 | –
CCCn1c2ccccc2c2c1cc1ccccc1[n+]2C.O=S(=O)([O-])C(F)(F)F | 125 | –
c1ccc2nc3c(cc2c1)[nH]c1ccccc13 [QUINDOLINE] | 150 | –
O=C(OCCOC(=O)c1c2ccccc2nc2c1[nH]c1ccccc12)c1c2ccccc2nc2c1[nH]c1ccccc12 | > 400 | –
c1ccc2nc3c(cc2c1)oc1ccccc13 | > 400 | –
CC(=O)n1c2ccccc2c2c1cc1ccccc1[n+]2C.[Cl-] | 5 | IC50 (A-431): 340 nM; IC50 (M109): < 1000 nM; Activity (A2780 [2]): Active; IC50 [4]: 500 nM; IC50 (MLF): 4900 nM; Activity (A2780 [3]): Dose-dependent effect
c1ccc(Cn2c3ccccc3c3nc4ccccc4cc32)cc1 | > 400 | –
NC(=O)c1c2cc(Br)ccc2nc2c1[nH]c1ccccc12 | 400 | –
CCCCn1c2ccccc2c2c1cc1ccccc1[n+]2C.O=S(=O)([O-])C(F)(F)F | 90 | –
C[n+]1c2ccccc2cc2[n-]c3ccccc3c21.Cl [CRYPTOLEPINE HYDROCHLORIDE] | 0.6 | IC50 (M109): < 1 µg/mL; IC12 (Saccharomyces cerevisiae [5]): 0.6 µg/mL; IC12 (Saccharomyces cerevisiae [6]): 0.6 µg/mL
COC(=O)c1c2cc(Br)ccc2nc2c1[nH]c1ccccc12 | 100 | –
Cn1c2ccccc2c2c1cc1ccccc1[n+]2C.O=S(=O)([O-])C(F)(F)F | 5 | IC50 (M109): < 10000 nM
O=C1OCc2c3ccccc3nc3c4ccccc4n1c23 | 50 | IC50 (M109): < 10000 nM
